The results in this text go back to the array DNA melting data of Ke et al. (doi:10.1101/2024.01.08.574731).

The nature of series [1]: melting temperature; fluorescence melt of hairpins on a sequencing array, two-state fit, raised by 9.35 °C to match UV melts. The conditions noted are these: sodium 0.088 M. Summed up: (§1)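 Two-state fits, bootstrapped, provided melting temperature and folding enthalpy from Cy3 fluorescence normalised to pre-quench Cy3 and to control constructs. Library hairpins with annealed Cy3 and quencher oligos were imaged on a sequenced MiSeq flow cell in 50 mM Na-HEPES pH 8.0, 25 mM NaCl, at 2.5 °C intervals up to 60 °C. Four replicates were combined with inverse-variance weighting. A 9.35 °C upward shift was applied to fitted temperatures to match UV melts.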

Series [2] can be described thus: folding enthalpy; higher = less favourable; fluorescence melt of hairpins on a sequencing array, two-state fit. Particulars: sodium 0.088 M. Summed up:
as §1

On to GCTCTGCGAAAGCCGCGC ((.(.((....)).).)), for which, in series [1], the Tm is 39.4 °C. In addition, the folding enthalpy in series [2] was -15 kcal/mol.

GCTCTGCGAAAGCTGAGC ((((.((....)).)))): in series [1], the Tm stood at 68.3 °C. Besides, the folding enthalpy in series [2] is -41.2 kcal/mol.

As to GCTCTGGGAAACTGGAGC ((((..(....)..)))), the Tm in series [1] was found to be 45.9 °C. Besides, the folding enthalpy in series [2] is -34.1 kcal/mol.

On to GCTCTTACGAAAGTAAGC (((..(((....)))))), for which the Tm in series [1] came to 34.7 °C. In addition, in series [2], the folding enthalpy is -9.83 kcal/mol.

Turning to GCTGACCCGAAAGGGAGC (((..(((....)))))), the Tm in series [1] came to 41.8 °C. For the same sequence, the folding enthalpy in series [2] was -14.7 kcal/mol.

Regarding GCTGACCGAAAGGTGAGC (((.(((....))).))), the Tm in series [1] stood at 55.4 °C. Besides, the folding enthalpy in series [2] was -38.4 kcal/mol.

Take GCTGACGAAAGTCGAAGC ((((((....)))..))): the Tm in series [1] worked out at 48.5 °C. Besides, in series [2], the folding enthalpy was -19.1 kcal/mol.

Regarding GCTGACGGAAACGTCAAC (.(((((....))))).), the Tm in series [1] turned out to be 43.2 °C. In addition, the folding enthalpy in series [2] was -14.3 kcal/mol.

Take GCTGAGCGAAAGCCAAGC (((..((....))..))): the Tm in series [1] is 48.6 °C. For the same sequence, the folding enthalpy in series [2] was -18.8 kcal/mol.

In the case of GCTGAGCGAAAGCCCTGC ((.(.((....)).).)), the Tm in series [1] was 42.5 °C. Also, the folding enthalpy in series [2] was -17.7 kcal/mol.

On to GCTGAGCGAAAGCGCCGC ((.(.((....)).).)), for which the Tm in series [1] amounted to 50.5 °C. Besides, the folding enthalpy in series [2] is -15.2 kcal/mol.

Take GCTGAGCGAAAGCTAGC (((.(((....)))))): the Tm in series [1] is 53 °C. Further, the folding enthalpy in series [2] is -26.3 kcal/mol.

As for GCTGAGCGAAAGCTAGGC ((..(((....)))..)), in series [1], the Tm amounted to 52.7 °C. In addition, the folding enthalpy in series [2] is -20.3 kcal/mol.

Consider GCTGATGGAAACATCAGC (((((((....))))))), for which the Tm in series [1] is 67.6 °C. Moreover, in series [2], the folding enthalpy was -43.5 kcal/mol.

Take GCTGATGGAAACATTGGC ((..(((....)))..)): the Tm in series [1] is 36 °C. Besides, the folding enthalpy in series [2] was -31 kcal/mol.

With GCTGCACCGAAAGGTAGC (((..(((....)))))), the Tm in series [1] stood at 49.2 °C. The folding enthalpy in series [2] was -13.4 kcal/mol.

Consider GCTGCAGGAAACTACAGC ((((.((....)).)))), for which, in series [1], the Tm worked out at 45.6 °C. In series [2], the folding enthalpy is -33.9 kcal/mol.

On to GCTGCATCGAAAGATAGC (((..(((....)))))), for which the Tm in series [1] was 35.6 °C. The folding enthalpy in series [2] was -17 kcal/mol.

Turning to GCTGCCCGAAAGGGAGC (((.(((....)))))), the Tm in series [1] was determined as 57.1 °C. Besides, in series [2], the folding enthalpy was -23 kcal/mol.

Take GCTGCCGAAAGGCGAGC ((((((....))).))): the Tm in series [1] was found to be 64.3 °C. In series [2], the folding enthalpy is -18.6 kcal/mol.

Take GCTGCCGAAAGGCGGAGC ((((((....)))..))): the Tm in series [1] was found to be 51.3 °C. Besides, the folding enthalpy in series [2] is -12.6 kcal/mol.

Regarding GCTGCCGAAAGGCTGAGC ((((((....)))..))), in series [1], the Tm was determined as 50.1 °C. Moreover, in series [2], the folding enthalpy was -16.2 kcal/mol.

For the sequence GCTGCGCGAAAGCAAAGC (((..((....))..))), the Tm in series [1] came out at 62 °C. In addition, in series [2], the folding enthalpy is -30.6 kcal/mol.

Consider GCTGCGCGAAAGCCGAGC (((..((....))..))), for which, in series [1], the Tm came out at 45 °C. The folding enthalpy in series [2] was -17 kcal/mol.

GCTGCGCGAAAGCGAGC (((.(((....)))))): the Tm in series [1] amounted to 60.4 °C. For the same sequence, the folding enthalpy in series [2] is -14.3 kcal/mol.

As to GCTGCGCGAAAGCGATGC ((..(((....)))..)), in series [1], the Tm was 58 °C. Moreover, the folding enthalpy in series [2] is -18.6 kcal/mol.

As for GCTGCGCGAAAGCGTGGC ((..(((....)))..)), the Tm in series [1] is 65.9 °C. Besides, the folding enthalpy in series [2] is -24.3 kcal/mol.

On to GCTGCGCGAAAGCTCTGC ((.(.((....)).).)), for which the Tm in series [1] was found to be 42.3 °C. The folding enthalpy in series [2] was -18.2 kcal/mol.

Consider GCTGCGCGAAAGCTGAGC (((..((....))..))), for which the Tm in series [1] was 43.8 °C. Also, the folding enthalpy in series [2] was -13.2 kcal/mol.

Take GCTGCGGCGAAAGCCAGC (((..(((....)))))): in series [1], the Tm came out at 57.4 °C. Besides, the folding enthalpy in series [2] is -10.7 kcal/mol.

Turning to GCTGCGGGAAACCACAGC ((((.((....)).)))), the Tm in series [1] was determined as 52.7 °C. For the same sequence, the folding enthalpy in series [2] was -37.5 kcal/mol.

Consider GCTGCGGGAAACCGTAGC (((.(((....))).))), for which the Tm in series [1] is 58.5 °C. In addition, the folding enthalpy in series [2] was -49.1 kcal/mol.

As for GCTGCTCGAAAGAGAAGC (((.(((....))).))), the Tm in series [1] turned out to be 55.5 °C. The folding enthalpy in series [2] is -37.6 kcal/mol.

As for GCTGCTGGAAACAACAGC ((((.((....)).)))), the Tm in series [1] stood at 47.2 °C. In series [2], the folding enthalpy was -32.8 kcal/mol.

Regarding GCTGGACGAAAGTCAGC (((.(((....)))))), in series [1], the Tm is 56.1 °C. Besides, the folding enthalpy in series [2] was -30.6 kcal/mol.

On to GCTGGAGGAAACCCCAGC (((((.(....).))))), for which the Tm in series [1] stood at 52.8 °C. The folding enthalpy in series [2] is -38.7 kcal/mol.
